Experimental data reported in publication PMC6300136 (Cancer chemotherapy and pharmacology, 2011).
Values joined by “and” are separate entries in the source; they are usually repeats but may differ in a detail not shown here. Equal entries are not always repeated. “Also recorded” adds a separate entry of the source. Where two headings read alike, the source gives them in different places.

Legend:
tumor cell growth = conditions: inhibition of tumor cell growth in vitro; cited from earlier work
[1] = Stability of satraplatin spiked plasma at room temperature; assay type: in vitro ADME
[2] = Tolerability of a single IV dose of satraplatin in non-human primates; assay type: in vivo, rhesus monkeys (Macaca mulatta); conditions: single 120 mg/m^2 (6 mg/kg) IV dose over 1 h in NHP
Method in brief: (§1)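 Five adult male rhesus monkeys (7.3–14.9 kg) were fasted ≥6 h before and 2 h after dosing and given IV ondansetron 0.1 mg/kg (max 2 mg) beforehand. A single dose of test compound, 6 mg/kg (human equivalent 120 mg/m2) in 5% DMSO/0.9% saline, was infused over 1 h through a central venous catheter, with IV fluid hydration during and after.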

[3] = assay type: in vivo, rhesus monkeys (Macaca mulatta)
Method in brief: as §1

[4] = Plasma ultrafiltrate pharmacokinetics of satraplatin; assay type: in vivo, rhesus monkeys (Macaca mulatta)
Method in brief: as §1

[5] = cited from earlier work
[6] = brain microdialysis in the same NHP model; cited from earlier work
[7] = cited from earlier work; remark: listed apart in the source
[8] = carboplatin administration every 4 weeks; cited from earlier work
[9] = CSF from intralumbar catheter, animal 1, 6 mg/kg IV over 1 h
[10] = plasma UF, individual animal, 6 mg/kg IV over 1 h, 6 mg/kg

Q: With `N.NC1CCCCC1.[Cl-].[Cl-].[Pt+2]` [JM-118] as the molecule, how does the “potency relative to parent drug satraplatin” value (tumor cell growth) read?
A: up to 16 fold

Q: What does the source list for `CC(=O)[O][Pt]([NH2])([Cl])([Cl])([NH]C1CCCCC1)[O]C(C)=O` [Satraplatin, (OC-6–43)-bis(acetato)amminedichloro(cyclohexylamine)platinum]?
A: stability of spiked plasma [1]: at least 2 h; Tolerability [2]: well tolerated; also recorded: no adverse clinical or laboratory sequelae; Cmax [3, 9]: 0.62 µM; Tmax [3, 9]: 1.1 h; Ratio AUC0–48h CSF: AUC0–48h plasma UF ([3]; CSF penetration, individual animal, 6 mg/kg IV over 1 h, 6 mg/kg): 7.4% and 4.6% and 2.2% and 3.9%; AUC0–48h ([3]; CSF, individual animal, 6 mg/kg IV over 1 h, 6 mg/kg): 2.43 µM·h and 1.26 µM·h and 0.49 µM·h and 1.14 µM·h; AUC0–48h, median (range) ([3]; CSF, median (range) of NHP): 1.2 (0.49–2.43) μM h; AUC0–48 for CSF, median (range) ([3]; CSF, median, unit as printed in the results text): 1.2 µM; CSF penetration (Ratio AUC0–48h CSF: AUC0–48h plasma UF), median (range) ([3]; median (range) of NHP): 4.3 (2.2–7.4) %; Cmax ([3]; read-out: Cmax, median (range), CSF, median (range) of NHP): 0.09 µM; AUC0–24h in NHP after IV relative to humans at equivalent oral doses ([4]; plasma UF exposure, NHP IV versus human oral): approximately 20 fold; Tmax ([4]; plasma UF, individual animal, 6 mg/kg (120 mg/m^2) IV over 1 h, time after start of infusion, 6 mg/kg): 1.1 h and 1.0 h and 0.5 h; AUC0–48h [4, 10]: 33.2 µM·h and 27.4 µM·h and 22.6 µM·h and 29.2 µM·h; Cmax [4, 10]: 10.6 µM and 10.4 µM and 5.7 µM and 6.9 µM and 8.3 µM; Cl ([4]; plasma UF, individual animal, dose/AUC0–inf, 6 mg/kg IV over 1 h): 5.67 mL/min/kg and 5.17 mL/min/kg and 6.17 mL/min/kg and 6 mL/min/kg; T½ ([4]; plasma UF, individual animal, terminal half-life, 6 mg/kg IV over 1 h, 6 mg/kg): 13.4 h and 19.5 h and 18.8 h and 17.4 h and 25 h; Cl, median (range) ([4]; plasma UF, median (range) of 5 NHP): 0.36 (0.31–0.37) l/h/kg; AUC0–48h, median (range) ([4]; plasma UF, median (range) of 5 NHP, 6 mg/kg IV over 1 h): 29.2 (22.6–33.2) μM h; Tmax, median (range) ([4]; plasma UF, median (range) of 5 NHP, 6 mg/kg IV over 1 h, after start of infusion): 1.0 (0.5–1.1) h; AUC0–inf, median (range) ([4]; plasma UF, median (range) of 5 NHP, extrapolated to infinity): 32.1 (24.7–38.2) μM h; T½, median (range) ([4]; plasma UF, median (range) of 5 NHP, terminal half-life): 18.8 (13.4–25) h; accumulation factor ([5]; daily dosing in clinical trials): ≤ 4.1; half-life ([5]; human phase I trials after oral dosing, mean): 7 h

Q: Which results are given for `N.N.O=C([O-])C1(C(=O)[O-])CCC1.[Pt+2]` [carboplatin]?
A: CNS penetration [6]: < 5%; CSF penetration ([7]; non-human primate model): 2.6%; incidence of anaphylaxis [8]: ≤ 22%

Q: With `N.N.[Cl][Pt][Cl]` [cisplatin] as the molecule, how does the CSF penetration ([7]; in vivo) read?
A: 3.7%
